# In the library only some 2.3% were active in any assay of this set; here they are far more common.
# PAFAH2 FP inh = inhibitors of human PAFAH2 | recombinant PAFAH2, FP-rhodamine activity probe, fluorescence polarization | inhibition, % at 3.39 µM | 340,000 compounds, 0.99% hits | AID 492956;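 active = inhibition above the mean over all tested compounds plus 3 SD, cut at about 30% in these data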;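 also: inhibitors block probe labeling of enzyme so polarization drops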
# PAFAH1B3 FP inh = blocks human PAF acetylhydrolase 1B catalytic subunit 3 | recombinant PAFAH1B3, FP-rhodamine probe, fluorescence polarization | Q15102 | 340,000 compounds, 0.28% hits | inhibition, % at 3.39 µM;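 active = inhibition above the screen-wide average of all tested compounds plus 3 SD, cut at about 25% in these data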
# Target sequence (Q15102 whole entry, looked up): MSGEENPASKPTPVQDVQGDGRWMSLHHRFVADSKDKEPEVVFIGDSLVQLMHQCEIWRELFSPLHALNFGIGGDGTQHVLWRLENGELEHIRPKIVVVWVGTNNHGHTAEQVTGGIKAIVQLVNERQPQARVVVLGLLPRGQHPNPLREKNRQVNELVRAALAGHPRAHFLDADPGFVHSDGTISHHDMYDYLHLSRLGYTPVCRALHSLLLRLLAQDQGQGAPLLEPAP
# TDP2 inh = blocks human TDP2 phosphodiesterase activity | O95551 | recombinant TDP2, T5PNP hydrolysis, p-nitrophenol absorbance 415 nm | inhibition, % at 12.8 µM | 370,000 compounds, 0.34% hits | AID 720702;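 active = inhibition above the mean of all tested compounds plus 3 SD, set per campaign, cut at about 25% in these data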
# Target sequence (O95551 whole entry, looked up): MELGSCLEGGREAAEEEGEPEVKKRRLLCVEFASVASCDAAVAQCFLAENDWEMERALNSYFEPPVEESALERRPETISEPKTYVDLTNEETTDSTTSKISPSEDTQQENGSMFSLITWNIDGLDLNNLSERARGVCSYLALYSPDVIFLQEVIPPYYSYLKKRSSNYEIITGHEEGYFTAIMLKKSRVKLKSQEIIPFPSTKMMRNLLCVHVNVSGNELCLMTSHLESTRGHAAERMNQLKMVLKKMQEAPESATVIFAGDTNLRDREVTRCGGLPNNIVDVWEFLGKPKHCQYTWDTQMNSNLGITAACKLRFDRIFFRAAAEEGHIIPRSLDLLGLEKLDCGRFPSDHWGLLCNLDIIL
#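 Test system: human TDP2 enzyme; Input: 120 nM TDP2 per well; Buffer or medium: Mg2+-containing Tris-HCl buffer, pH 7.5; Reagent: 5 mM T5PNP; Dosing: 12.8 µM single point, 1% DMSO; Incubation: reaction 2 h, 37 °C; Detection: p-Nitrophenol epi absorbance; Read-out: % inhibition relative to enzyme-containing and enzyme-free wells; Replicates: single well per compound.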
# PAFAH1B2 inh = PAFAH1B2 (human) inhibition; P68402; recombinant PAFAH1B2, FP-rhodamine activity probe, fluorescence polarization; inhibition, % at 3.39 µM; 340,000 compounds, 1.2% hits;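 active = inhibition above the mean of all tested compounds plus 3 SD, cut at about 24% in these data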
# Apaf1 inhib = human Apaf-1 inhibition. reconstituted apoptosome caspase-3 activity, DEVD-Rh110 fluorescence. inhibition, % at 20 µM. 330,000 compounds, 0.71% hits. AID 489030; active = inhibition of at least 40% at 20 µM
#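 Assay system: Apoptosome proteins | Medium: pH 7.5 Hepes buffer with CHAPS, BSA, DTT | Also added: Cytochrome c and DEVD-Rh110 substrate | Times: 30 min plus 50 min, RT | Detection: Rhodamine 110 fluorescence at Ex 480/Em 540 nm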
# A number is an active result; 0 = inactive; - = no result shown.
SMILES,PAFAH2 FP inh,PAFAH1B3 FP inh,TDP2 inh,PAFAH1B2 inh,Apaf1 inhib
C#CCOCCOCCOCCNc1nc(N2CCN(C(=O)CCCCCCCCCCNC(=O)[C@H](CCCCN)n3cc(C[C@@H](C)CC)nn3)CC2)nc(N2CCN(C(=O)CCCCCCCCCCNC(=O)[C@H](CCCCN)n3cc(C[C@@H](C)CC)nn3)CC2)n1,0,0,-,0,-
COc1cccc(C(=O)OCC(=O)NC23CC4CC(CC(C4)C2)C3)c1,82,0,0,0,0
COc1ccc(CCC[C@H](CCC(=O)N(c2ccccc2)c2ccccc2)CCc2ccccc2)cc1,-,-,0,-,-
Cc1cccc(C)c1NS(=O)(=O)c1ccc(-c2ccc(=O)[nH]n2)o1,0,0,0,0,0
CCN(Cc1ccccc1)c1ccc(/C=N/NS(=O)(=O)c2ccc(C)c([N+](=O)[O-])c2)cc1,0,0,0,28,0
COc1ccc2sc(-c3ccccc3OC)c(-c3ccc(OCCN4CCOCC4)cc3)c2c1,0,0,-,0,0
Cc1occc1C(=O)NC(C)C12CC3CC(CC(C3)C1)C2 (stereo not drawn),0,0,0,0,0
Clc1ccc(COc2cccc(CNCc3ccncc3)c2)cc1,0,0,0,33,0
CC(C)(C)c1ccc(NC(=O)N2CCCN(c3ccc([N+](=O)[O-])cn3)CC2)cc1,0,0,0,25,0
Cc1cccc(NC(=S)N/N=C/c2cccc(O)c2)c1C,0,0,0,0,0
Cc1sc(NC(=O)CCCC(=O)O)c(C(N)=O)c1-c1ccccc1,0,0,0,0,0
C=CCNC(=O)C1CCN(S(=O)(=O)c2ccc(Br)cc2)CC1,0,0,0,33,0
CCSc1n[nH]c2nc3c(c(=O)n12)C1(CCCCC1)Cc1ccccc1-3,57.7,0,0,82.3,0
CCCCOCCCNC(=O)C[C@@H]1C(=O)N(CCc2ccc(Cl)cc2)C2=CCCC[C@]21C(=O)OCC,-,-,0,-,-
COC(=O)CC1OCC=C2CN3CCC45C6=CC(=O)C(=O)C([N+](=O)[O-])=C6NC4C1C2CC35 (stereo not drawn),-,-,67.7,-,-
Cc1nc(SCCC(=O)O)c2cc(-c3ccccc3)sc2n1,0,0,0,49.8,0
COc1ccc(CNC(=O)COC(=O)c2ccc(Br)cc2)cc1,0,0,0,0,0
CC1SC2(NC1=O)C1CC3CC(C1)CC2C3 (stereo not drawn),0,0,0,28,0
O=[N+]([O-])c1cc(Cc2ccccc2)cc(C=Nc2ccc(N3CCOCC3)cc2)c1O,0,0,-,25,-
Cc1ccc(CCNC(=O)C2CCC(=O)N2C(C)C)cc1 (stereo not drawn),0,0,0,0,0
Cc1ccc(S(=O)(=O)NCCC(=O)Nc2ccc(Cl)c(Cl)c2)cc1,0,0,0,29.4,0
CCCNC(=O)OC[C@H]1O[C@H](CCO/N=C(\C)CCN2CCc3nc(-c4ccccc4)c(-c4ccccc4)cc3C2)C=C[C@@H]1Oc1ccc(OC)cc1,-,-,-,-,53
O=C(O)c1cc(NC(=O)c2ccc(Br)cc2)cc(NC(=O)c2ccc(Br)cc2)c1,0,0,0,29.6,0
COC(=O)c1cc(-c2c(C)noc2C)c(=O)n2c1CCC2,-,-,0,-,-
CC(CCc1ccccc1)NC(=O)COC(=O)C1=COCCO1 (stereo not drawn),0,0,0,0,0
SMILES,PAFAH2 FP inh,PAFAH1B3 FP inh,TDP2 inh,PAFAH1B2 inh,Apaf1 inhib
C#CCOCCOCCOCCNc1nc(N2CCN(C(=O)C([C@@H](C)CC)n3cc(C(N)COC(=O)C(F)(F)F)nn3)CC2)nc(N2CCN(C(=O)[C@H](Cc3cc4ccccc4[nH]3)n3cc(C(N)CO)nn3)CC2)n1 (stereo partly drawn),-,-,-,-,49.2
O=C(O)C1CCCN(S(=O)(=O)c2ccc(Cl)s2)C1 (stereo not drawn),0,0,0,29,0
CCOc1ccc(C=NNc2ccc(S(=O)(=O)Nc3ccccc3C(=O)O)cc2[N+](=O)[O-])cc1OC,0,0,-,0,0
C/C(=N\NC(=O)c1ccc(Br)cc1)C1C(=O)c2ccccc2C1=O,0,29.3,0,0,0
Cc1cc(C)nc(NNS(=O)(=O)c2ccc(Cl)cc2)n1,0,0,0,26,0
COc1ccc(OC)c(C(=O)CSc2nnc(SCc3cccc4ccccc34)s2)c1,-,-,0,-,-
CCN(Cc1ccccc1)c1ccc(/C=N/N=C(N)N)cc1,0,0,0,25,0
O=C(NNC(=O)c1cc2ccccc2cc1O)Nc1ccc(F)cc1F,0,29,0,0,0
Cc1cccc(NC(=O)COC(=O)Cc2cccs2)c1C,0,0,0,0,0
CCCCCC[C@H](CC)CN(C(=O)Oc1ccccc1)c1ccccc1,-,-,0,-,-
COc1ccccc1C(=O)Nc1nnn(C)n1,0,0,0,0,0
CC(C)c1ccc(NC2CCCN(C(=O)c3n[nH]c4c3CCC4)C2)cc1 (stereo not drawn),0,0,0,27,0
CC(c1ccccc1)n1cc(C(=O)NCCCN2CCCC2)nn1 (stereo not drawn),-,-,0,-,-
C[C@H]1[C@@H](NC(=O)C(c2ccccc2)c2ccccc2)CC[C@@]23CCCN2C(=O)CCC[C@@H]13,-,-,0,-,-
Cc1ccccc1N=Nc1c(N)[nH]n(-c2ccccc2)c1=O,-,-,0,-,-
Cc1c[nH]c2cccc(-c3ccc4c(c3)OCO4)c12,-,-,0,-,-
COc1ccc(CNC(=O)COc2cc3c(c4oc(=O)cc(C)c24)CCC(C)(C)O3)cc1,0,0,0,27,0
COc1cc(NCCCCCCCN)c2ncccc2c1,0,0,-,0,94.7
COc1cc(C=NNc2ccc(S(=O)(=O)Nc3ccccc3C(=O)O)cc2[N+](=O)[O-])ccc1O,47.5,0,0,30.5,0
O=C(O/N=C1/CCSc2ccccc21)c1ccccc1,41,0,0,0,0
CC(=O)N1CCOc2ccc(S(=O)(=O)NCCc3ccc(C)cc3)cc21,0,0,0,32,0
COc1ccc(/C=C/C(=O)OCC(=O)NC2CCCCCC2)cc1,-,-,0,-,-
O=C(CCc1ccccc1)NNC(=O)C1CCCCC1,0,0,0,0,0
COc1cccc(CNC(=O)COc2cc3c(c4oc(=O)cc(C)c24)CCC(C)(C)O3)c1,0,0,0,34,0
COc1cc(SC)ccc1C(=O)OCC(=O)NC1CC1,0,0,0,0,0
SMILES,PAFAH2 FP inh,PAFAH1B3 FP inh,TDP2 inh,PAFAH1B2 inh,Apaf1 inhib
O=C(Nc1nc2ncccn2c1-c1ccc(F)cc1)c1ccc(F)cc1,-,-,0,-,-
CC(O)CN1CC(O)=C(c2nc3ccccc3s2)C1=N (stereo not drawn),0,0,0,0,0
CCOc1ncccc1C(=O)OCC(=O)Nc1ccc2c(c1)CCC2,79,0,0,0,0
CC(=O)Nc1ccc(C(/C=C/c2ccccc2)Cc2ccccc2)cc1 (stereo not drawn),-,-,0,-,-
Cc1ccc(C2CC(=O)Oc3cc(O)ccc32)cc1 (stereo not drawn),0,34,0,24,0
O=C(COC(=O)c1cccs1)c1ccccc1,34,0,0,0,0
C[C@@H]1/C=C/CC(=O)N2[C@H](CC(=O)N[C@@H]1c1ccccc1)C[C@@H](C)[C@H]2c1ccccc1,-,-,0,-,-

# From PubChem BioAssay
